Results taken from ChEMBL document CHEMBL4257556, “Novel 1,3,4-thiadiazole-chalcone hybrids containing catechol moiety: synthesis, antioxidant activity, cytotoxicity and DNA interaction studies” (Medchemcomm, 2018).
Active and inactive are the calls of the source. No cut-off for these calls is given here.

Tests used:
[1] = tested on: MRC5; assay: Cytotoxicity against human MRC5 cells assessed as decrease in cell survival after 72 hrs by MTT assay; type: cell-based; details: MRC5, 72 h
Procedure, shortened: (§1)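 HeLa (2000/well), A549 and MRC-5 (5000/well) seeded 20 h before treatment; HL-60 (7000/well) 2 h before. Five concentrations (6.25–100 μM or 3.125–50 μM) from 5 mM DMSO stocks, final DMSO ≤1%, 72 h; survival by MTT. Cisplatin positive control; three independent experiments in triplicate.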

[2] = tested on: A549; assay: Cytotoxicity against human A549 cells assessed as decrease in cell survival after 72 hrs by MTT assay; type: functional, cell-based; details: A549, 72 h; procedure, shortened: as §1
[3] = Antioxidant activity assessed as DPPH free radical scavenging activity after 30 mins; type: functional
Procedure, shortened: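 DPPH (0.05 mM in methanol) mixed with equal volume of compound (DMSO solution diluted in methanol), kept in dark at room temperature 30 min; absorbance at 517 nm, methanol control, ascorbic acid positive control. IC50 = concentration giving 50% of maximum scavenging; mean ± SD of independent triplicate experiments.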

[4] = tested on: HeLa; assay: Cytotoxicity against human HeLa cells assessed as decrease in cell survival after 72 hrs by MTT assay; type: functional, cell-based; procedure, shortened: as §1
[5] = tested on: HL-60; assay: Cytotoxicity against human HL60 cells assessed as decrease in cell survival after 72 hrs by MTT assay; type: functional, cell-based; details: HL-60, 72 h; procedure, shortened: as §1
[6] = tested on: Calf thymus DNA; assay: Binding affinity to calf thymus DNA after 90 mins by spectroscopic titration method; type: nucleic-acid assay; details: Bos taurus
Procedure, shortened: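 Compound fixed at 40 μM titrated with CT-DNA (2.2–13 × 10–5 M) in 40 mM bicarbonate pH 8.4 after 90 min at 37 °C; absorbance at 259 nm per DNA level. Kb from slope/intercept ratio of [DNA]/(εa–εf) versus [DNA] plot; triplicate assays.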

[7] = tested on: Calf thymus DNA; assay: Binding affinity to calf thymus DNA at 10 to 40 uM after 90 mins by UV/visible spectrophotometric analysis; type: nucleic-acid assay; details: Bos taurus
Procedure, shortened: (§2)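 CT-DNA stock in 10 mM Tris-HCl pH 7.9 (A260/A280 1.89–2.01; concentration from ε260 6600 M–1 cm–1). Compound (10, 20 or 40 μM) plus CT-DNA (95 μM) in 40 mM bicarbonate pH 8.4, 37 °C 90 min; spectra 200–800 nm. Hyper/hypochromism at 259 nm from bound versus summed free compound and DNA extinction; triplicate.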

[8] = tested on: Calf thymus DNA; assay: Displacement of Hoechst 33258 from calf thymus DNA assessed as fluorescence intensity of compound-DNA complex at 22 uM by fluorescence spectrophotometric analysis relative to control; type: nucleic-acid assay; details: Bos taurus
Procedure, shortened: (§3)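 CT-DNA 100 μM (per phosphate) in 40 mM bicarbonate pH 8.4 pretreated 20 min with Hoechst 33258 (28 μM final), then compound added stepwise. Excitation 350 nm, emission 390–550 nm, read at 444 nm, 10 nm slits; H–DNA as control. Quenching constant K by Stern–Volmer, I0/I versus r = [compound]/[DNA]; triplicate.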

[9] = tested on: HeLa; assay: Cell cycle arrest in human HeLa cells assessed as accumulation at sub-G1 phase at 2 times IC50 after 24 hrs in presence of caspase-9 inhibitor Z-LEHD-FMK by propidium iodide-staining based flow cytometric method; type: functional
Procedure, shortened: (§4)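 HeLa cells pretreated 2 h with 40 μM peptide caspase inhibitor (Z-DEVD-FMK caspase-3, Z-IETD-FMK caspase-8 or Z-LEHD-FMK caspase-9), then exposed to 2×IC50 compound; subG1 fraction by propidium iodide flow cytometry, compared with samples lacking inhibitor.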

[10] = tested on: DNA; assay: Induction of Escherichia coli pUC19 DNA cleavage after 90 mins by agarose gel electrophoresis method; type: nucleic-acid assay
Procedure, shortened: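 Plasmid pUC19 (from E. coli XL1 blue; 460 ng, 12 nM) incubated with compound (0.05–0.4 mM; from 2 mM DMSO stock) in 20 μL 40 mM bicarbonate pH 8.4 at 37 °C for 90 min; 1% agarose gel in TAE at 80 V, ethidium bromide staining, UV at 312 nm; supercoiled/nicked/linear forms scored.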

[11] = tested on: DNA; assay: Reversal of Fe2+-induced Escherichia coli pUC19 DNA cleavage at 1:1 compound to Fe2+ mole ratio after 90 mins by agarose gel electrophoresis method; type: functional
Procedure, shortened: (§5)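 Compound (4 μL of 2 mM) preincubated with FeSO4 (1 or 2 μL of 8 mM; compound:Fe 1:1 or 1:2) in bicarbonate buffer 60 min at 37 °C, then pUC19 added for another 90 min; products resolved on 1% agarose gel, ethidium bromide stained.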

[12] = tested on: HeLa; assay: Downregulation of miR-133b expression in human HeLa cells at 10 uM after 24 hrs by RT-qPCR method; type: functional, cell-based
[13] = tested on: EA.hy 926; assay: Antiangiogenic activity in human EAhy926 cells assessed as inhibition of tubular structures formation at IC20 after 20 hrs by inverted phase-contrast microscopic method; type: functional, cell-based
[14] = tested on: MRC5; assay: Induction of DNA damage in human MRC5 cells assessed as formation of DNA breaks after 24 hrs by comet assay; type: functional, cell-based
Procedure, shortened: (§6)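 MRC-5 cells exposed 24 h to 3.125–25 μM compound; DNA damage scored as % tail DNA (tail intensity) by comet assay. PBS negative control; H2O2 50 μM 5 min in-gel positive control. Triplicate, repeated twice; mean ± SD.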

[15] = tested on: DNA; assay: Reversal of Fe2+-induced Escherichia coli pUC19 DNA cleavage at 1:2 compound to Fe2+ mole ratio after 90 mins by agarose gel electrophoresis method; type: functional; procedure, shortened: as §5
[16] = tested on: MRC5; assay: Induction of DNA damage in human MRC5 cells assessed as formation of DNA breaks at 25 uM after 24 hrs by comet assay relative to control; type: functional; procedure, shortened: as §6
[17] = tested on: HeLa; assay: Cell cycle arrest in human HeLa cells assessed as accumulation at G2/M phase at 2 times IC50 after 24 hrs by propidium iodide staining-based flow cytometric method; type: functional
Procedure, shortened: (§7)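 HeLa cells treated 24 h at IC50 or 2×IC50 (from 72 h assay), fixed in 70% ethanol, stored at –20 °C ≥1 week, RNase A 30 min 37 °C, propidium iodide stained; flow cytometry, 10 000 gated events. Mean ± SD of three independent experiments; one-way ANOVA with Dunnett's post-test, p < 0.05.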

[18] = tested on: HeLa; assay: Downregulation of MMP2 gene expression in human HeLa cells at 10 uM after 24 hrs by RT-qPCR method; type: functional, cell-based
[19] = tested on: HeLa; assay: Downregulation of miR-155 expression in human HeLa cells at 10 uM after 24 hrs by RT-qPCR method; type: functional, cell-based
[20] = tested on: HeLa; assay: Upregulation of MMP9 gene expression in human HeLa cells at 10 uM after 24 hrs by RT-qPCR method; type: functional, cell-based
[21] = tested on: Calf thymus DNA; assay: Binding affinity to calf thymus DNA assessed as hypochromism at 10 to 20 uM after 90 mins by UV/visible spectrophotometric analysis; type: nucleic-acid assay; details: Bos taurus; procedure, shortened: as §2
[22] = tested on: HeLa; assay: Cell cycle arrest in human HeLa cells assessed as accumulation at sub-G1 phase at 2 times IC50 after 24 hrs in presence of caspase-8 inhibitor Z-IETD-FMK by propidium iodide-staining based flow cytometric method; type: functional; procedure, shortened: as §4
[23] = tested on: HeLa; assay: Upregulation of miR-206 expression in human HeLa cells at 10 uM after 24 hrs by RT-qPCR method; type: functional, cell-based
[24] = tested on: HeLa; assay: Downregulation of TIMP3 gene expression in human HeLa cells at 10 uM after 24 hrs by RT-qPCR method; type: functional, cell-based
[25] = tested on: HeLa; assay: Prooxidant activity in human HeLa cells assessed as increase in H2O2-induced reactive oxygen species at 10 uM preincubated for 24 hrs followed by H2O2 addition and measured after 30 mins by dichlorofluorescein dye-based flow cytometric method; type: functional, cell-based
Procedure, shortened: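 HeLa cells pretreated 24 h with 10 μM compound, washed, loaded with 30 μM DCFH-DA in PBS 45 min at 37 °C. One portion read directly (endogenous ROS); other portion exposed to 10 mM H2O2 30 min at 37 °C. DCF green fluorescence by flow cytometry, 20 000 events per sample; mean ± SD of two independent experiments.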

[26] = tested on: HeLa; assay: Downregulation of miR-21 expression in human HeLa cells at 10 uM after 24 hrs by RT-qPCR method; type: functional, cell-based
[27] = tested on: HeLa; assay: Cell cycle arrest in human HeLa cells assessed as accumulation at sub-G1 phase at IC50 and 2 times IC50 after 24 hrs by propidium iodide staining-based flow cytometric method; type: functional; procedure, shortened: as §7
[28] = tested on: Calf thymus DNA; assay: Displacement of Hoechst 33258 from calf thymus DNA assessed as quenching constant by fluorescence spectrophotometric analysis; type: nucleic-acid assay; details: Bos taurus; procedure, shortened: as §3
[29] = tested on: HeLa; assay: Downregulation of VEGFA gene expression in human HeLa cells at 10 uM after 24 hrs by RT-qPCR method; type: functional, cell-based
[30] = tested on: HeLa; assay: Cell cycle arrest in human HeLa cells assessed as accumulation at sub-G1 phase at 2 times IC50 after 24 hrs in presence of caspase-3 inhibitor Z-DEVD-FMK by propidium iodide-staining based flow cytometric method; type: functional; procedure, shortened: as §4
[31] = tested on: HeLa; assay: Cell cycle arrest in human HeLa cells assessed as decrease in cell levels at G1 phase at 2 times IC50 after 24 hrs by propidium iodide staining-based flow cytometric method; type: functional; procedure, shortened: as §7
[32] = tested on: Calf thymus DNA; assay: Binding affinity to calf thymus DNA assessed as hyperchromism at 10 to 20 uM after 90 mins by UV/visible spectrophotometric analysis; type: nucleic-acid assay; details: Bos taurus; procedure, shortened: as §2

Row | Structure (SMILES) | IC50 [3] [µM] | Kb [6] [×10³ /M] | Activity [7] | Activity [8] [%] | Activity [10] | IC50 [1] [µM] | IC50 [2] [µM] | IC50 [4] [µM] | IC50 [5] [µM] | Activity [9] | Activity [11] | Activity [12] | inhibition [13] | Activity [14] | Activity [15] | Activity [16] [%] | Activity [17] | Activity [18] | Activity [19] | Activity [20] | other results
1 | Cc1ccc(C(=O)/C=C/c2ccc(C(=O)Nc3nnc(-c4ccc(O)c(O)c4)s3)cc2)cc1 | 11.8 | – | – | – | – | 33.7 | 26.4 | 11.2 | 8.44 | – | – | – | – | – | – | – | – | – | – | – | –
2 | O=C(Nc1nnc(-c2ccc(O)c(O)c2)s1)c1ccc(/C=C/C(=O)c2cccc3cc4ccccc4cc23)cc1 | 13.5 | – | – | – | – | 21.2 | 23.2 | 11 | 6.92 | – | – | – | – | – | – | – | – | – | – | – | –
3 | COc1cccc(C(=O)/C=C/c2ccc(C(=O)Nc3nnc(-c4ccc(O)c(O)c4)s3)cc2)c1 | 10.3 | 0.71 | Active | 55 | inactive | 42.5 | 92.1 | 9.98 | 9.92 | inactive | Active | Active | Active | Dose-dependent effect | Active | 20 | Active | Active | Active | Active | Activity [21]: 2.4%; Activity [22]: inactive; Activity [23]: Active; Activity [24]: Active; Activity [25]: Active; Activity [26]: inactive; Activity [27]: Active; K [28]: 3.95; Activity [29]: Active; Activity [30]: inactive
4 | O=C(Nc1nnc(-c2ccc(O)c(O)c2)s1)c1ccc(/C=C/C(=O)c2cccs2)cc1 | 11.1 | 1.01 | Active | 51 | inactive | 68.5 | 47.9 | 12.7 | 15.7 | inactive | Active | Active | Active | Dose-dependent effect | Active | 25 | Active | Active | Active | Active | Activity [22]: inactive; Activity [23]: inactive; Activity [24]: Active; Activity [25]: inactive; Activity [26]: Active; Activity [27]: Active; K [28]: 4.66; Activity [31]: Active; Activity [29]: Active; Activity [30]: inactive; Activity [32]: Active

Further lines, with some results ahead:

Row | IC50 [3] [µM] | Kb [6] [×10³ /M] | Activity [7] | Activity [8] [%] | Activity [10] | Structure (SMILES) | IC50 [1] [µM] | IC50 [2] [µM] | IC50 [4] [µM] | IC50 [5] [µM] | Activity [9] | Activity [11] | Activity [12] | inhibition [13] | Activity [14] | Activity [15] | Activity [16] [%] | Activity [17] | Activity [18] | Activity [19] | Activity [20] | other results
5 | 17.8 | – | – | – | – | O=C(/C=C/c1ccc(C(=O)Nc2nnc(-c3ccc(O)c(O)c3)s2)cc1)c1ccc(F)cc1 | 45.8 | 89.3 | 17.8 | 10.6 | – | – | – | – | – | – | – | – | – | – | – | –
6 | 17.9 | – | – | – | – | COc1ccc(C(=O)/C=C/c2ccc(C(=O)Nc3nnc(-c4ccc(O)c(O)c4)s3)cc2)cc1 | 81.3 | 89.1 | 57.6 | 16.4 | – | – | – | – | – | – | – | – | – | – | – | –
